# Measured values taken from ChEMBL document CHEMBL2146441, “2,6-Disubstituted imidazo[2,1-b][1,3,4]thiadiazoles: search for anticancer agents” (2012).
# Assays:
# Assay type in all cases: functional
# U-251 = assay: Cytotoxicity against human U251 cells assessed as cell growth at 10^-6 M after 48 hrs by SRB assay; conditions: U-251, 48 h, read-out: Activity
# Malme-3M = assay: Cytotoxicity against human MALME-3M cells assessed as cell growth at 10^-7 M after 48 hrs by SRB assay; conditions: read-out: Activity
# PC-3 = assay: Cytotoxicity against human PC3 cells assessed as cell growth at 10^-8 M after 48 hrs by SRB assay; conditions: PC-3, 48 h, read-out: Activity
# SF-268 = assay: Cytotoxicity against human SF268 cells assessed as cell growth at 10^-6 M after 48 hrs by SRB assay; conditions: SF-268, 48 h, read-out: Activity
# CAKI-1 = assay: Cytotoxicity against human Caki1 cells assessed as cell growth at 10^-4 M after 48 hrs by SRB assay; conditions: CAKI-1, 48 h, read-out: Activity
# In short: (§1)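 NCI-60 screen: lines kept in RPMI 1640 with 5% FBS, seeded at 5000–40,000 cells/well by doubling time, preincubated 24 h at 37 °C in 5% CO2. Time-zero plates TCA-fixed at drug addition. DMSO stocks diluted in medium, 48 h exposure. Fixation in cold TCA (final 10% adherent, 16% suspension), 0.4% SRB stain, solubilised in 10 mM Tris base, A515. Percent growth computed against control and time-zero.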
# SR [1] = assay: Cytotoxicity against human SR cells assessed as cell growth at 10^-8 M after 48 hrs by SRB assay; conditions: read-out: Activity
# SNB-19 [2] = assay: Growth inhibition of human SNB19 cells after 48 hrs by SRB assay; conditions: SNB-19, 48 h; for CC50: read-out: LC50 (the source's name)
# In short: (§2)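 Adherent NCI-60 lines grown in RPMI 1640 with 5% FBS, seeded at 5000–40,000 cells/well, and preincubated 24 h at 37 °C, 5% CO2. Compound, stocked in DMSO, given either once at 10^-5 M or at five 10-fold dilutions for 48 h. Cells fixed with cold TCA (final 10%), stained with 0.4% SRB, and read at 515 nm. GI50 taken as 50% reduction in net protein increase versus time-zero and control plates.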
# SR [3] = assay: Growth inhibition of human SR cells after 48 hrs by SRB assay
# [4] = Growth inhibition of human MDA-MB-81 cells after 48 hrs by SRB assay
# HOP-92 = assay: Cytotoxicity against human HOP92 cells assessed as cell growth at 10^-7 M after 48 hrs by SRB assay; conditions: HOP-92, 48 h, read-out: Activity
# In short: (§3)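 NCI-60 five-dose screen. Cells were grown in RPMI 1640 with 5% FBS and seeded at 5000–40,000 cells/well according to doubling time. They were pre-incubated 24 h at 37 °C in 5% CO₂, and time-zero (Tz) plates were TCA-fixed at drug addition. Five 10-fold dilutions of DMSO stock were applied for 48 h. Read-out was SRB staining, 515 nm absorbance, with percent growth calculated versus Tz and untreated control.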
# SW-620 = assay: Cytotoxicity against human SW620 cells assessed as cell growth at 10^-7 M after 48 hrs by SRB assay; conditions: SW-620, 48 h, read-out: Activity
# ACHN [5] = assay: Cytotoxicity against human ACHN cells assessed as cell growth at 10^-7 M after 48 hrs by SRB assay; conditions: read-out: Activity; in short: as §1
# CCRF-CEM = assay: Cytotoxicity against human CCRF-CEM cells assessed as cell growth at 10^-7 M after 48 hrs by SRB assay; conditions: read-out: Activity; in short: as §1
# 786-0 [6] = assay: Cytotoxicity against human 786-0 cells assessed as cell growth at 10^-7 M after 48 hrs by SRB assay; conditions: 786-0, 48 h, read-out: Activity; in short: as §1
# ACHN [7] = assay: Cytotoxicity against human ACHN cells assessed as cell growth at 10^-5 M after 48 hrs by SRB assay; conditions: read-out: Activity; in short: as §1
# LOX IMVI = assay: Cytotoxicity against human LOXIMVI cells assessed as cell growth at 10^-5 M after 48 hrs by SRB assay; conditions: read-out: Activity
# OVCAR-3 = assay: Cytotoxicity against human OVCAR3 cells assessed as cell growth at 10^-5 M after 48 hrs by SRB assay; conditions: OVCAR-3, 48 h, read-out: Activity
# 786-0 [8] = assay: Cytotoxicity against human 786-0 cells assessed as cell growth at 10^-6 M after 48 hrs by SRB assay; conditions: 786-0, 48 h, read-out: Activity; in short: as §1
# MDA-MB-468 [9] = assay: Cytotoxicity against human MDA-MB-468 cells assessed as cell growth at 10^-6 M after 48 hrs by SRB assay; conditions: MDA-MB-468, 48 h, read-out: Activity
# MDA-MB-435 = assay: Cytotoxicity against human MDA-MB-435 cells assessed as cell growth at 10^-5 M after 48 hrs by SRB assay; conditions: MDA-MB-435, 48 h, read-out: Activity
# MCF7 = assay: Cytotoxicity against human MCF7 cells assessed as cell growth at 10^-5 M after 48 hrs by SRB assay; conditions: MCF7, 48 h, read-out: Activity
# SN12C = assay: Growth inhibition of human SN12C cells after 48 hrs by SRB assay; conditions: for CC50: read-out: LC50 (the source's name); in short: as §2
# MDA-MB-468 [10] = assay: Growth inhibition of human MDA-MB-468 cells after 48 hrs by SRB assay; conditions: MDA-MB-468, 48 h; in short: as §2
# M14 = assay: Cytotoxicity against human M14 cells assessed as cell growth at 10^-7 M after 48 hrs by SRB assay; conditions: M14, 48 h, read-out: Activity
# HCC 2998 = assay: Cytotoxicity against human HCC2998 cells assessed as cell growth at 10^-6 M after 48 hrs by SRB assay; conditions: HCC 2998, 48 h, read-out: Activity; in short: as §3
# HT-29 = assay: Cytotoxicity against human HT-29 cells assessed as cell growth at 10^-4 M after 48 hrs by SRB assay; conditions: HT-29, 48 h, read-out: Activity; in short: as §3
# SNB-19 [11] = assay: Cytotoxicity against human SNB19 cells assessed as cell growth at 10^-6 M after 48 hrs by SRB assay; conditions: SNB-19, 48 h, read-out: Activity
# A549 = assay: Cytotoxicity against human A549 cells assessed as cell growth at 10^-7 M after 48 hrs by SRB assay; conditions: A549, 48 h, read-out: Activity; in short: as §1
# UACC-257 = assay: Growth inhibition of human UACC257 cells after 48 hrs by SRB assay; conditions: UACC-257, 48 h; for CC50: read-out: LC50 (the source's name); in short: as §2
# KM12 = assay: Cytotoxicity against human KM12 cells assessed as cell growth at 10^-8 M after 48 hrs by SRB assay; conditions: KM12, 48 h, read-out: Activity
# HCT-116 = assay: Cytotoxicity against human HCT116 cells assessed as cell growth at 10^-4 M after 48 hrs by SRB assay; conditions: HCT-116, 48 h, read-out: Activity; in short: as §3
smiles,measurement,setting,value
COc1ccc(-c2nn3cc(-c4ccc(O)cc4O)nc3s2)cc1,growth at 1 µM,U-251,77%
same,growth at 0.1 µM,Malme-3M,90%
same,growth at 0.01 µM,PC-3,96%
same,growth at 1 µM,SF-268,73%
same,growth at 100 µM,CAKI-1,-9%
same,growth at 0.01 µM,SR [1],89%
same,GI50,SNB-19 [2],3.57 µM
same,TGI,SNB-19 [2],> 100 µM
same,CC50,SNB-19 [2],> 100 µM
same,GI50,SR [3],2.17 µM
same,LC50,SR [3],> 100 µM
same,TGI,SR [3],14 µM
same,GI50,[4],1.37 µM
same,growth at 0.1 µM,HOP-92,64%
same,growth at 0.1 µM,SW-620,96%
same,growth at 0.1 µM,ACHN [5],101%
same,growth at 0.1 µM,CCRF-CEM,92%
same,growth at 0.1 µM,786-0 [6],99%
same,growth at 10 µM,ACHN [7],9%
same,growth at 10 µM,LOX IMVI,4%
same,growth at 10 µM,OVCAR-3,-7%
same,growth at 1 µM,786-0 [8],90%
same,growth at 1 µM,MDA-MB-468 [9],59%
same,growth at 10 µM,MDA-MB-435,14%
same,growth at 10 µM,MCF7,3%
same,GI50,SN12C,2.58 µM
same,TGI,SN12C,> 100 µM
same,CC50,SN12C,> 100 µM
same,GI50,MDA-MB-468 [10],1.5 µM
same,LC50,MDA-MB-468 [10],> 100 µM
same,TGI,MDA-MB-468 [10],17.6 µM
same,growth at 0.1 µM,M14,96%
same,growth at 1 µM,HCC 2998,78%
same,growth at 100 µM,HT-29,-20%
same,growth at 1 µM,SNB-19 [11],85%
same,growth at 0.1 µM,A549,99%
same,GI50,UACC-257,4.98 µM
same,TGI,UACC-257,76.4 µM
same,CC50,UACC-257,> 100 µM
same,growth at 0.01 µM,KM12,98%
same,growth at 100 µM,HCT-116,-55%
COc1ccc(-c2nn3cc(-c4cccc(N)c4)nc3s2)cc1,growth at 1 µM,U-251,95%
same,growth at 0.1 µM,Malme-3M,97%
same,growth at 0.01 µM,PC-3,91%
same,growth at 1 µM,SF-268,88%
same,growth at 100 µM,CAKI-1,-39%
same,growth at 0.01 µM,SR [1],103%
same,GI50,SNB-19 [2],12.4 µM
same,TGI,SNB-19 [2],> 100 µM
same,CC50,SNB-19 [2],> 100 µM
same,GI50,SR [3],3.27 µM
same,LC50,SR [3],> 100 µM
same,TGI,SR [3],> 100 µM
same,GI50,[4],1.58 µM
same,growth at 0.1 µM,HOP-92,53%
same,growth at 0.1 µM,SW-620,95%
same,growth at 0.1 µM,ACHN [5],105%
same,growth at 0.1 µM,CCRF-CEM,89%
same,growth at 0.1 µM,786-0 [6],105%
same,growth at 10 µM,ACHN [7],27%
same,growth at 10 µM,LOX IMVI,26%
same,growth at 10 µM,OVCAR-3,19%
same,growth at 1 µM,786-0 [8],104%
same,growth at 1 µM,MDA-MB-468 [9],68%
same,growth at 10 µM,MDA-MB-435,11%
same,growth at 10 µM,MCF7,21%
same,GI50,SN12C,4.18 µM
same,TGI,SN12C,> 100 µM
same,CC50,SN12C,> 100 µM
same,GI50,MDA-MB-468 [10],1.83 µM
same,LC50,MDA-MB-468 [10],> 100 µM
same,TGI,MDA-MB-468 [10],9.32 µM
same,growth at 0.1 µM,M14,101%
same,growth at 1 µM,HCC 2998,84%
same,growth at 100 µM,HT-29,-48%
same,growth at 1 µM,SNB-19 [11],81%
same,growth at 0.1 µM,A549,106%
same,GI50,UACC-257,17.3 µM
same,TGI,UACC-257,> 100 µM
same,CC50,UACC-257,> 100 µM
same,growth at 0.01 µM,KM12,98%
same,growth at 100 µM,HCT-116,-91%
